According to ChEMBL document CHEMBL5055631, “Antitumor properties of novel sesquiterpene lactone analogs as NFκB inhibitors that bind to the IKKβ ubiquitin-like domain (ULD)” (Eur J Med Chem, 2021):

How the values were obtained:
Assay type in all cases: functional
CCRF-CEM = assay: Anticancer activity against human CCRF-CEM cells assessed as cell growth inhibition incubated for 48 hrs by sulforhodamine B assay
RPMI-8226 = assay: Anticancer activity against human RPMI-8226 cells assessed as cell growth inhibition incubated for 48 hrs by SRB method
SR = assay: Anticancer activity against human SR cells assessed as cell growth inhibition incubated for 48 hrs by SRB method
In short: (§1)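 NCI-60 panel (DTP). Cells in RPMI 1640 with 5% FBS, 2 mM L-glutamine, seeded at 5,000–40,000 per well by doubling time and preincubated 24 h at 37 °C, 5% CO2. Time-zero plates TCA-fixed. DMSO stocks diluted in medium with gentamicin, tested at 100 μM, 10 μM, 1 μM, 0.1 μM and 10 nM for 48 h. Cells fixed with cold TCA, stained with SRB, absorbance read at 515 nm.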

A549 = assay: Anticancer activity against human A549 cells assessed as cell growth inhibition incubated for 48 hrs by SRB method; in short: as §1
EKVX = assay: Anticancer activity against human EKVX cells assessed as cell growth inhibition incubated for 48 hrs by SRB method; in short: as §1
HOP-62 = assay: Anticancer activity against human HOP-62 cells assessed as cell growth inhibition incubated for 48 hrs by SRB method; in short: as §1
MOLT-4 = assay: Anticancer activity against human MOLT-4 assessed as cell growth inhibition incubated for 48 hrs by SRB method
K562 = assay: Anticancer activity against human K562 cells assessed as cell growth inhibition incubated for 48 hrs by SRB method
HL-60(TB) = assay: Anticancer activity against human HL-60(TB) cells assessed as cell growth inhibition incubated for 48 hrs by SRB method
NCI-H23 = assay: Anticancer activity against human NCI-H23 cells assessed as cell growth inhibition incubated for 48 hrs by SRB method; in short: as §1
NCI-H460 = assay: Anticancer activity against human NCI-H460 cells assessed as cell growth inhibition incubated for 48 hrs by SRB method; in short: as §1
COLO 205 = assay: Anticancer activity against human COLO 205 cells assessed as cell growth inhibition incubated for 48 hrs by SRB method
HCC 2998 = assay: Anticancer activity against human HCC 2998 cells assessed as cell growth inhibition incubated for 48 hrs by SRB method; in short: as §1
HCT-116 = assay: Anticancer activity against human HCT-116 cells assessed as cell growth inhibition incubated for 48 hrs by SRB method; in short: as §1
HCT-15 = assay: Anticancer activity against human HCT-15 cells assessed as cell growth inhibition incubated for 48 hrs by SRB method; in short: as §1
HT-29 = assay: Anticancer activity against human HT29 cells assessed as cell growth inhibition incubated for 48 hrs by SRB method; in short: as §1
KM12 = assay: Anticancer activity against human KM12 cells assessed as cell growth inhibition incubated for 48 hrs by SRB method; in short: as §1
SW-620 = assay: Anticancer activity against human SW-620 cells assessed as cell growth inhibition incubated for 48 hrs by SRB method
SF-295 = assay: Anticancer activity against human SF-295 cells assessed as cell growth inhibition incubated for 48 hrs by SRB method; in short: as §1
SF-539 = assay: Anticancer activity against human SF-539 cells assessed as cell growth inhibition incubated for 48 hrs by SRB method
SNB-75 = assay: Anticancer activity against human SNB-75 cells assessed as cell growth inhibition incubated for 48 hrs by SRB method
U-251 = assay: Anticancer activity against human U-251 cells assessed as cell growth inhibition incubated for 48 hrs by SRB method
In short: (§2)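 NCI-60 panel, SRB assay. Cells grown in RPMI 1640 with 5% FBS and 2 mM L-glutamine, seeded at 5,000–40,000 cells/well depending on doubling time, and preincubated 24 h at 37 °C with 5% CO2. Time-zero plates were TCA-fixed. Compounds came from DMSO stocks and were tested at 100 μM, 10 μM, 1 μM, 0.1 μM and 10 nM for 48 h. Cells were fixed with cold TCA and stained with 0.4% SRB, and the dye was solubilized in 10 mM Tris base with A515 read.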

LOX IMVI = assay: Anticancer activity against human LOX IMVI cells assessed as cell growth inhibition incubated for 48 hrs by SRB method
M14 = assay: Anticancer activity against human M14 cells assessed as cell growth inhibition incubated for 48 hrs by SRB method; in short: as §1
MDA-MB-435 = assay: Anticancer activity against human MDA-MB-435 cells assessed as cell growth inhibition incubated for 48 hrs by SRB method; in short: as §1
SK-MEL-28 = assay: Anticancer activity against human SK-MEL-28 cells assessed as cell growth inhibition incubated for 48 hrs by SRB method; in short: as §1
UACC-257 = assay: Anticancer activity against human UACC-257 assessed as cell growth inhibition incubated for 48 hrs by SRB method; in short: as §2
UACC-62 = assay: Anticancer activity against human UACC-62 cells assessed as cell growth inhibition incubated for 48 hrs by SRB method; in short: as §2
OVCAR-8 = assay: Anticancer activity against human OVCAR-8 cells assessed as cell growth inhibition incubated for 48 hrs by SRB method; in short: as §1
786-0 = assay: Anticancer activity against human 786-0 cells assessed as cell growth inhibition incubated for 48 hrs by SRB method; in short: as §1
A498 = assay: Anticancer activity against human A498 cells assessed as cell growth inhibition incubated for 48 hrs by SRB method; in short: as §1
CAKI-1 = assay: Anticancer activity against human CAKI-1 cells assessed as cell growth inhibition incubated for 48 hrs by SRB method; in short: as §1
RXF 393 = assay: Anticancer activity against human RXF 393 cells assessed as cell growth inhibition incubated for 48 hrs by SRB method; in short: as §1
UO-31 = assay: Anticancer activity against human UO-31 cells assessed as cell growth inhibition incubated for 48 hrs by SRB method
In short: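 NCI-60 panel, SRB assay. Time-zero plates were TCA-fixed. Compounds came from DMSO stocks and were tested at 100 μM, 10 μM, 1 μM, 0.1 μM and 10 nM for 48 h. Cells were fixed with cold TCA and stained with 0.4% SRB, and the dye was solubilized in 10 mM Tris base with A515 read.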

PC-3 = assay: Anticancer activity against human PC-3 cells assessed as cell growth inhibition incubated for 48 hrs by SRB method; in short: as §1
MCF7 = assay: Anticancer activity against human MCF7 cells assessed as cell growth inhibition incubated for 48 hrs by SRB method; in short: as §1
MDA-MB-231 = assay: Anticancer activity against human MDA-MB-231 cells assessed as cell growth inhibition incubated for 48 hrs by SRB method; in short: as §1
[1] = Anticancer activity against human HS 578T cells assessed as cell growth inhibition incubated for 48 hrs by SRB method
BT-549 = assay: Anticancer activity against human BT-549 cells assessed as cell growth inhibition incubated for 48 hrs by SRB method; in short: as §1
T47D = assay: Anticancer activity against human T47D cells assessed as cell growth inhibition incubated for 48 hrs by SRB method; in short: as §1
MDA-MB-468 = assay: Anticancer activity against human MDA-MB-468 cells assessed as cell growth inhibition incubated for 48 hrs by SRB method; in short: as §1

SMILES: C=C1C(=O)O[C@H]2[C@H]1CC/C(COC(=O)NCc1cc(OC)cc(OC)c1)=C\CC[C@@]1(C)O[C@@H]21
- GI50 (CCRF-CEM): 0.47 µM
- GI50 (RPMI-8226): 1.8 µM
- GI50 (SR): 0.32 µM
- GI50 (A549): 2.58 µM
- GI50 (EKVX): 2.06 µM
- GI50 (HOP-62): 3.06 µM
- GI50 (MOLT-4): 2 µM
- GI50 (K562): 1.57 µM
- GI50 (HL-60(TB)): 1.69 µM
- GI50 (NCI-H23): 1.84 µM
- GI50 (NCI-H460): 3.01 µM
- GI50 (COLO 205): 1.35 µM
- GI50 (HCC 2998): 1.94 µM
- GI50 (HCT-116): 0.77 µM
- GI50 (HCT-15): 0.77 µM
- GI50 (HT-29): 1.2 µM
- GI50 (KM12): 2.8 µM
- GI50 (SW-620): 1.12 µM
- GI50 (SF-295): 7.78 µM
- GI50 (SF-539): 1.54 µM
- GI50 (SNB-75): 1.99 µM
- GI50 (U-251): 3.16 µM
- GI50 (LOX IMVI): 0.54 µM
- GI50 (M14): 1.64 µM
- GI50 (MDA-MB-435): 1.99 µM
- GI50 (SK-MEL-28): 1.66 µM
- GI50 (UACC-257): 0.27 µM
- GI50 (UACC-62): 1.2 µM
- GI50 (OVCAR-8): 1.7 µM
- GI50 (786-0): 1.6 µM
- GI50 (A498): 2.98 µM
- GI50 (CAKI-1): 2.11 µM
- GI50 (RXF 393): 1.29 µM
- GI50 (UO-31): 0.68 µM
- GI50 (PC-3): 1.66 µM
- GI50 (MCF7): 2.72 µM
- GI50 (MDA-MB-231): 0.72 µM
- GI50 [1]: 0.58 µM
- GI50 (BT-549): 1.61 µM
- GI50 (T47D): 4.12 µM
- GI50 (MDA-MB-468): 0.58 µM

SMILES: C=C1C(=O)O[C@H]2[C@H]1CC/C(COC(=O)NCCc1ccc(OC)cc1)=C\CC[C@@]1(C)O[C@@H]21
- GI50 (CCRF-CEM): 1.98 µM
- GI50 (RPMI-8226): 2.85 µM
- GI50 (SR): 2.07 µM
- GI50 (A549): 13.2 µM
- GI50 (EKVX): 7.45 µM
- GI50 (HOP-62): 12.2 µM
- GI50 (MOLT-4): 2.61 µM
- GI50 (K562): 3.08 µM
- GI50 (HL-60(TB)): 2.34 µM
- GI50 (NCI-H23): 4.34 µM
- GI50 (NCI-H460): 12.2 µM
- GI50 (COLO 205): 1.94 µM
- GI50 (HCC 2998): 2.48 µM
- GI50 (HCT-116): 1.34 µM
- GI50 (HCT-15): 1.74 µM
- GI50 (HT-29): 2.15 µM
- GI50 (KM12): 8.36 µM
- GI50 (SW-620): 2.51 µM
- GI50 (SF-295): 13.5 µM
- GI50 (SF-539): 1.79 µM
- GI50 (SNB-75): 4.09 µM
- GI50 (U-251): 11.1 µM
- GI50 (LOX IMVI): 1.38 µM
- GI50 (M14): 1.98 µM
- GI50 (MDA-MB-435): 3.53 µM
- GI50 (SK-MEL-28): 8.97 µM
- GI50 (UACC-257): 1.47 µM
- GI50 (UACC-62): 1.71 µM
- GI50 (OVCAR-8): 3.41 µM
- GI50 (786-0): 2.77 µM
- GI50 (A498): 10 µM
- GI50 (CAKI-1): 4.52 µM
- GI50 (RXF 393): 1.72 µM
- GI50 (UO-31): 1.55 µM
- GI50 (PC-3): 2.73 µM
- GI50 (MCF7): 8.08 µM
- GI50 (MDA-MB-231): 1.92 µM
- GI50 [1]: 1.89 µM
- GI50 (BT-549): 2.02 µM
- GI50 (T47D): 13.8 µM
- GI50 (MDA-MB-468): 1.55 µM
